ChEMBL document CHEMBL1208737, “Synthesis and in vitro evaluation of N-alkyl-3-hydroxy-3-(2-imino-3-methyl-5-oxoimidazolidin-4-yl)indolin-2-one analogs as potential anticancer agents” (2010)

Experiments:
Assay type in all cases: functional
UACC-62 = experiment: Growth inhibition of human UACC62 cells by sulforhodamine B assay; settings: for CC50: read-out: LC50 (the source's name)
Outline: (§1)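 Part of a 57-line human tumour cell panel run at five doses. Growth effect was plotted against log10 molar drug concentration for each cell line. GI50 is the concentration giving a 50% reduction in net protein increase relative to untreated control cells, read from the dose-response curve.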

HCC 2998 = experiment: Growth inhibition of human HCC2998 cells by sulforhodamine B assay
Outline: (§2)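 Five-dose response testing across a 57-line human tumour panel (leukemia, non-small cell lung, colon, CNS, melanoma, ovarian, renal, prostate, breast), done after a single-dose primary screen run per the NCI method. Effect plotted against log10 molar drug concentration for each cell line. GI50 is the concentration giving a 50% reduction in net protein increase versus control cells.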

A498 = experiment: Growth inhibition of human A498 cells by sulforhodamine B assay; settings: for CC50: read-out: LC50 (the source's name); outline: as §2
BT-549 = experiment: Growth inhibition of human BT549 cells by sulforhodamine B assay; outline: as §2
COLO 205 = experiment: Growth inhibition of human COLO205 cells by sulforhodamine B assay; settings: for CC50: read-out: LC50 (the source's name); outline: as §2
UACC-257 = experiment: Growth inhibition of human UACC257 cells by sulforhodamine B assay; outline: as §1
NCI-H522 = experiment: Growth inhibition of human NCI-H522 cells by sulforhodamine B assay; outline: as §2
NCI-H322M = experiment: Growth inhibition of human NCI-H322M cells by sulforhodamine B assay; settings: for CC50: read-out: LC50 (the source's name); outline: as §2
SK-MEL-5 = experiment: Growth inhibition of human SK-MEL-5 cells by sulforhodamine B assay; settings: for CC50: read-out: LC50 (the source's name); outline: as §2
KM12 = experiment: Growth inhibition of human KM12 cells by sulforhodamine B assay; settings: for CC50: read-out: LC50 (the source's name); outline: as §2
RXF 393 = experiment: Growth inhibition of human RXF393 cells by sulforhodamine B assay; settings: for CC50: read-out: LC50 (the source's name); outline: as §2
T47D = experiment: Growth inhibition of human T47D cells by sulforhodamine B assay; outline: as §1
NCI-H23 = experiment: Growth inhibition of human NCI-H23 cells by sulforhodamine B assay; outline: as §2
K562 = experiment: Growth inhibition of human K562 cells by sulforhodamine B assay; settings: for CC50: read-out: LC50 (the source's name); outline: as §2

## COc1ccc(CN2C(=O)C(O)(C3C(=O)NC(=N)N3C)c3cc(Cl)ccc32)cc1 (stereo unspecified)
UACC-62
  GI50: 23.4 µM
  CC50: > 100 µM
HCC 2998
  GI50: 18.7 µM
  LC50: 73.9 µM
A498
  GI50: 34.5 µM
  CC50: > 100 µM
BT-549
  GI50: 2.98 µM
  LC50: 54.9 µM
COLO 205
  GI50: 14.3 µM
  CC50: > 100 µM
UACC-257
  GI50: 1.43 µM
  LC50: 19.4 µM
NCI-H522
  GI50: 1.86 µM
  LC50 (concentration killing 50% of cells): 20.5 µM
NCI-H322M
  GI50: 14.3 µM
  CC50: > 100 µM
SK-MEL-5
  GI50: 22.6 µM
  CC50: > 100 µM
KM12
  GI50: 2.05 µM
  CC50: 30 µM
RXF 393
  GI50: 6.29 µM
  CC50: > 100 µM
T47D
  GI50: 13.5 µM
  LC50: > 100 µM
NCI-H23
  GI50: 4.74 µM
  LC50: > 100 µM
K562
  GI50: 5.04 µM
  CC50: > 100 µM

## COc1ccc(CN2C(=O)C(O)(C3C(=O)NC(=N)N3C)c3ccccc32)cc1 (stereo unspecified)
UACC-62
  GI50: 27.7 µM
  CC50: > 100 µM
HCC 2998
  GI50: 12.8 µM
  LC50: 63.9 µM
A498
  GI50: > 100 µM
  CC50: > 100 µM
BT-549
  GI50: 8.45 µM
  LC50: 97 µM
COLO 205
  GI50: 19.9 µM
  CC50: > 100 µM
UACC-257
  GI50: 6.28 µM
  LC50: > 100 µM
NCI-H522
  GI50: 3.65 µM
  LC50 (concentration killing 50% of cells): > 100 µM
NCI-H322M
  GI50: 41.1 µM
  CC50: > 100 µM
SK-MEL-5
  GI50: 37.3 µM
  CC50: > 100 µM
KM12
  GI50: 2.87 µM
  CC50: 80.4 µM
RXF 393
  GI50: 7.4 µM
  CC50: > 100 µM
T47D
  GI50: 32 µM
  LC50: > 100 µM
NCI-H23
  GI50: 13.9 µM
  LC50: > 100 µM
K562
  GI50: 3.73 µM
  CC50: > 100 µM
